Experimental data gathered from unrelated publications.
Lines come from different studies, so protocols differ.
MET: Hepatocyte growth factor receptor (MET, Homo sapiens, UniProt P08581)
MET Y1235D: Hepatocyte growth factor receptor (MET, Homo sapiens, UniProt P08581, Y1235D)

For C#Cc1cnc(Nc2ccnc(CO)c2)nc1Nc1ccccc1S(C)(=O)=NC#N (centres unmarked), the remaining signal was 83% (MET; cell-free assay; 1 µM).
For C1=C/COCc2cc(ccc2OCCN2CCCC2)Nc2nccc(n2)-c2cccc(c2)COC/1, the remaining binding was 100% (MET Y1235D; binding; 0.1 µM).
For C[C@H]1CC[C@H](n2c3cnccc3c3cnc(Nc4ccc5c(n4)CCN(C(=O)CO)C5)nc32)CC1, the remaining signal was 100% (MET Y1235D; cell-free assay; 1 µM).
For CCCCC(=O)Nc1ccc(-c2ccc3ncn(CCC)c(=O)c3c2)cn1, the remaining binding was 96% (MET; binding; competition with immobilised ligand; 0.5 µM).
Cc1cc(O)c(-c2ccc([C@@H](C)CN(C)C)cc2)c2c1[nH]c(=O)c1sccc12 gave an inhibition of -0.782% (MET; cell-free assay; inhibitor; 0.1 µM).
With CC#CC(=O)N1CCC[C@H]1c1nc(-c2ccc(C(=O)Nc3ccccn3)cc2)c2c(N)nccn12 the inhibition was 17% (MET; enzyme activity; inhibitor; 1 µM).
CC(C)S(=O)(=O)c1ccc2nccc(Nc3ccc4sc(C5CCCC5)nc4c3)c2c1 gave an activity vs control of 119% (MET; enzyme activity; inhibitor; 1 µM).
Cc1ccc(NC(=O)c2ccnc(C(F)(F)F)c2)cc1-c1cc(OCCO)nc(N2CCOCC2)c1 gave a remaining binding of 100% (MET; binding; 1 µM).
For C=CC(=O)N1CCC([C@@H]2CCNc3c(C(N)=O)c(-c4ccc(Oc5ccccc5)cc4)nn32)CC1, the inhibition was 7% (MET; cell-free assay; 1 µM).
With O=C1C=C(Nc2ccc(OCc3cn(Cc4ccccc4)nn3)cc2)C(=O)c2ccccc21 the inhibition was 18% (MET; enzyme activity; inhibitor; radiometric; 10 µM).
COc1ccc2[nH]c3c4[nH]c5ccc(OC)cc5c4c4c(c3c2c1)C(=O)NC4=O gave a remaining binding of 88% (Hepatocyte growth factor receptor (MET, Homo sapiens, UniProt P08581, M1250T); binding; 1 µM).
N#Cc1ccc(NC(=O)Nc2ccccc2)cc1 gave a remaining binding of 100% (MET; cell-free assay; competition with immobilised ligand; 25 µM).
CN1CCN(C(=O)c2ccc(NC(=O)Nc3ccc(N(C)c4ccnc(Nc5ccc(CS(C)(=O)=O)cc5)n4)cc3)cc2)CC1 gave a remaining binding of 4.4% (MET Y1235D; binding; 1 µM).
COc1ccc2oc(-c3ccc4nc(N)oc4c3)c/c(=N\c3ccccc3NC(=O)CCN)c2c1 has a remaining binding of 106% (MET; binding; 1 µM).
